# Screening results deposited in PubChem by Johns Hopkins Ion Channel Center.
# Kir21 inh: inhibitors of mouse Kir2.1 inward-rectifier potassium channel; Inward rectifier potassium channel 2 (Mus musculus), P35561; HEK293-Kir2.1, FluxOR thallium flux fluorescence; stronger effect = lower value; B-score at 10 µM; 310,000 tested, 0.85% active; AID 1672, 2009;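 active = fluorescence ratio B-score at or below minus 3 SD of library scores, with starting-brightness B-score within 2 SD, cut at about -4.2 in these data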;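 also: channel flux triggered by added potassium and thallium sulfate stimulus; B-score of peak minus minimum fluorescence over baseline after thallium stimulus; more negative B-score means stronger Kir2.1 block with less thallium influx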
# Target sequence (P35561 whole entry, looked up): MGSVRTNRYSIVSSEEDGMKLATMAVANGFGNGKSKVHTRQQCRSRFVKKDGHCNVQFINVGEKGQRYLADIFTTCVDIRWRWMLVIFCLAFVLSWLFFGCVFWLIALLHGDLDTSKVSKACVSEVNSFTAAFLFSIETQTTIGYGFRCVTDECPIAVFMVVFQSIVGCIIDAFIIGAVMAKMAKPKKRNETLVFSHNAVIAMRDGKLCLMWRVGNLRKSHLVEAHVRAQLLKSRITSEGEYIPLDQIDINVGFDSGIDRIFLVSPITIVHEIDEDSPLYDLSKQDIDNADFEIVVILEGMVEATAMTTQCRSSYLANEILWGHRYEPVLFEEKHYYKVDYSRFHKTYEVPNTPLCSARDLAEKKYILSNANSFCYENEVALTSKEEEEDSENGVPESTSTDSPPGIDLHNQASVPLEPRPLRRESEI
# hERG protect: hERG rescue from dofetilide block, primary screen, cell-based, CHO-hERG, FluxOR thallium flux, dofetilide IC70 | Voltage-gated inwardly rectifying potassium channel KCNH2 (Homo sapiens), Q12809 | dofetilide IC70 present | activation (rescue from dofetilide block), less the hit threshold, % at 10 µM | 310,000 tested, 0.51% active | AID 1511, 2009;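 active = activation above the mean of controls blocked by dofetilide plus 5 SD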;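 also: thallium influx through hERG after potassium depolarization seen as dye fluorescence rise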
# KCNQ1 act: potentiators or activators of KCNQ1 channel, primary screen, cell-based, thallium flux, high-throughput; Potassium voltage-gated channel subfamily KQT member 1 (Homo sapiens), P51787; CHO-K1 KCNQ1, thallium flux FluxOR fluorescence; stronger effect = higher value; B-score at 10 µM; 310,000 tested, 0.35% active; AID 2648, 2010;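 active = fluorescence ratio B-score, a plate-corrected score, at least three library SD, with initial intensity B-score within 5 SD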
#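 Schedule – 37 °C overnight plating, 90-min dark dye load, 20-min compound pretreatment · System – stable KCNQ1 CHO-K1 line · Probe or stimulus – thallium- and potassium-containing depolarizing buffer · Measured by – kinetic FluxOR fluorescence, 10 s baseline plus 110 s post-stimulus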
# KCNK3 inh: human KCNK3 channel inhibitors, primary screen, CHO cells, FluxOR thallium flux, B-score; FluxOR fluorescence; stronger effect = lower value; B-score at 10 µM; 340,000 tested, 0.84% active; AID 602410, 2012;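 active = B-score under library mean minus 4 SD, starting fluorescence ratio at most library mean plus 5 SD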;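 also: more negative B-score means stronger inhibition of thallium flux through KCNK3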
# KCNK9 inh: KCNK9 potassium channel inhibitors, primary screen, HEK293 cells, thallium flux | AID 488922, 2010 | 310,000 tested, 1.2% active | B-score at 10 µM | Potassium channel subfamily K member 9 (Homo sapiens), Q9NPC2 | FluxOR thallium flux fluorescence; stronger effect = lower value;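 active = ratio B-score over 3 SD below the library mean, with starting fluorescence within 5 SD of its mean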;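 also: negative B-score means less thallium flux so channel inhibition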
# KCNQ1 inh: inhibitors of human KCNQ1 channel, primary screen, cell-based, thallium flux, high-throughput; Potassium voltage-gated channel subfamily KQT member 1 (Homo sapiens), P51787; CHO-K1 KCNQ1, FluxOR thallium flux fluorescence; stronger effect = higher value; B-score at 10 µM; 310,000 tested, 1.3% active;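 active = compounds whose thallium flux B-score, printed positive for inhibition, exceeds three library SD while starting fluorescence stays within three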;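 also: channel opened by potassium depolarization with thallium stimulus after 20 min compound exposure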
# KCNK9 inh conf: KCNK9 potassium channel inhibitors, confirmation, HEK293 cells, thallium flux, duplicate; shares compounds with KCNK9 inh; FluxOR thallium flux fluorescence; inhibition, % at 10 µM; 4,900 tested, 43% active; AID 492992, 2010;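 active = thallium signal inhibited by more than 5 SD of the compound-free buffer control wells, on both duplicate plates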;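 also: 0% = assay buffer control wells without compound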
# Kir2-1 spec: mouse Kir2.1 channel inhibition, confirmation, selectivity assay for KCNK9 modulator project, cell-based, HEK293, thallium flux | shares compounds with KCNK9 inh | Kir2.1 cells, FluxOR thallium flux fluorescence | inhibition, % at 10 µM | 4,900 tested, 4% active | AID 492993, 2010;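 active = thallium signal drop more than 5 SD beyond the mean of the no-compound control wells, seen in both duplicate plates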;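 also: signal is fluorescence rise after thallium addition divided by baseline fluorescence; plate controls were assay buffer only for no effect and full block by chlorpromazine control for full effect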
# KCNK9 uninduced: thallium flux in non-induced HEK293 cells, confirmation, counter-screen for KCNK9 inhibitor project, cell-based, second counter screen, non-induced KCNK9-HEK293; shares compounds with KCNK9 inh; FluxOR thallium flux; inhibition, % at 10 µM; 4,900 tested, 40% active;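 active = thallium signal drop beyond 5 SD of the untreated control mean, on both duplicate plates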;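 also: plate controls were buffer only IC0 wells for no effect and SID17386958 at its maximal inhibitory level for full effect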
# * marks the source's active call; other numbers are inactive results; i = inactive; . = no result shown. This is a sample that favours compounds with a hit; in the whole collection about 3.7% have one here.
SMILES,Kir21 inh,hERG protect,KCNQ1 act,KCNK3 inh,KCNK9 inh,KCNQ1 inh,KCNK9 inh conf,Kir2-1 spec,KCNK9 uninduced
COc1cc(C)ccc1OCCCCOc1ccccc1C(C)=O,-2.1,-17.4,i,i,i,i,i,i,i
COC1OC(O)C(NC(=O)C(F)(F)F)CC1O (centres undefined),.,.,.,i,.,.,.,.,.
Cc1cccc(Oc2ccc(S(=O)(=O)N3CCCCC3)cc2N)c1,0.65,-23.4,i,i,-10.5*,i,50.5%*,i,31.0%*
Cc1cc(N/N=C/c2ccc(Cl)cc2Cl)nc(NCc2ccccc2)n1,3.04,-12.2,i,i,i,i,i,i,i
CCc1ccc(CSc2nccn2-c2ccccc2)cc1,-4.89*,-10.6,i,i,i,i,i,i,i
CCN1C(=O)C2(Nc3ccccc3-c3nc4ccccc4n32)c2cc(OC)ccc21 (centres undefined),-1.16,-13.3,i,i,-15.2*,i,57.5%*,i,24.5%*
Cc1cc2c(cc1S(=O)(=O)N1CCN(c3cccc(C)c3C)CC1)OCCN2C,-0.24,-8.1,i,i,i,i,i,i,i
Cc1ccc(C)c2nc3sc(C(=O)N4CCCc5ccccc54)c(N)c3cc12,-1.3,-21.2,i,i,-9.13*,i,39.0%*,i,73.0%*
COc1cc(C(=O)OCC(=O)N2CCNC2=O)cc(Cl)c1OC,.,.,.,i,.,.,.,.,.
O=C(Nc1cccc(S(=O)(=O)N2CCCCC2)c1)c1ccco1,.,.,.,i,.,.,.,.,.
COc1ccc(NC(=O)CN2CCN(c3ccccc3)CC2)cc1,0.63,-3.1,i,i,i,i,.,.,.
C=C1C(=O)C2=CC1CCC(=O)C1(C)CCC(OC(C)=O)C(C)(C)C1CC2O (centres undefined),.,.,.,i,.,.,.,.,.
O=c1cc2c(n[nH]1)-c1ccccc1CC2,1.42,-3.9,i,i,i,i,.,.,.
CCOC(=O)C1CCCN(S(=O)(=O)c2ccc3c(c2)N(C)C(=O)CC(=O)N3C)C1 (centres undefined),0.48,-8.2,i,i,i,i,.,.,.
CCn1ccnc1CNC(=O)c1ccc(OC2CCN(C(=O)COC)CC2)cc1,0.31,-11.5,i,i,i,i,.,.,.
CC(C(=O)Nc1ccc(N2CCOCC2)cc1)N1C(=O)NC(C)(C)C1=O (centres undefined),.,.,.,i,.,.,.,.,.
COc1ccc(C(=O)NN2CCOCC2)cc1,2.02,-3.5,i,i,i,i,.,.,.
CC1CCCCC1NC(=O)COC(=O)c1ccc2ncsc2c1 (centres undefined),.,.,.,i,.,.,.,.,.
CC(C)N(C)Cc1nnnn1CC(=O)N(C)Cc1ccc(F)cc1,0.32,-0.9,i,i,i,i,.,.,.
CCCN(Cc1ccccc1)C(=S)Nc1ccc(F)cc1,-0.02,-13.8,i,i,i,i,.,.,.
CC(C)CCN(C(=O)C1=COCCO1)c1c(N)n(Cc2ccccc2)c(=O)[nH]c1=O,-1.71,-10.7,i,i,i,i,.,.,.
COc1cc(/C=N/N2C(=O)c3ccccc3NC2(C)c2cccc([N+](=O)[O-])c2)cc(Br)c1O (centres undefined),1.52,-16.3,i,i,-13.8*,i,56.5%*,i,46.0%*
CC(c1ccccc1)n1c(-c2ccncc2)n[nH]c1=S (centres undefined),-0.36,-6.3,i,i,i,i,.,.,.
O=C(Nc1ccc(N2CCOCC2)cc1)c1ccc(Br)o1,0.86,-7.8,i,i,i,i,.,.,.
c1ccc2c(c1)OCC(c1csc3ncnc(N4CCCCC4)c13)O2 (centres undefined),-0.16,-7.7,i,i,-13.2*,i,44.5%*,i,32.5%*
SMILES,Kir21 inh,hERG protect,KCNQ1 act,KCNK3 inh,KCNK9 inh,KCNQ1 inh,KCNK9 inh conf,Kir2-1 spec,KCNK9 uninduced
O=C(NCCN1CCOCC1)c1cn(-c2ccccc2)nc1-c1cccs1,2.42,-13.6,i,i,i,i,.,.,.
Cc1cc(C)c(C(=O)COC(=O)C2CCN(c3ccc(C(F)(F)F)cn3)CC2)cc1C,0.49,-13.0,i,i,i,7*,i,i,i
COCCOC(=O)c1c(C)oc2ccc(O)c(CN3CCC(C)CC3)c12 (tested in a mixture with another compound),.,.,.,i,.,.,.,.,.
Cc1cccc(C2NC(c3cccc(C)c3)C([N+](=O)[O-])C(C)(C)C2[N+](=O)[O-])c1 (centres undefined),0.65,-1.2,i,i,i,i,i,i,i
c1ccc(-c2nc(NCc3ccco3)c3oc4ccccc4c3n2)cc1,-0.22,-17.9,i,i,-8.67*,i,38.5%*,i,35.0%*
COc1ccc(/C=C/c2nc3ccccc3n2Cc2ccc(OC)c(OC)c2)cc1,-2.19,-3.2,i,i,-8.12*,i,58.5%*,i,33.0%*
Cc1cc(F)ccc1NC(=O)C1CSC2(C)CCC(=O)N12 (centres undefined),-0.01,-7.8,i,i,i,i,.,.,.
COc1ccc(CSCCNC(=S)Nc2ccccc2)cc1Cl,-2.97,-7.5,i,i,i,i,.,.,.
CCc1ccc(NC(=O)CSc2nc3ccccc3nc2N2CCCC2)cc1,-2.17,-10.0,i,i,i,6*,i,i,i
O=C(c1cnc(Cl)c(Cl)c1)N1CCC(Cc2ccccc2)CC1,-0.05,-8.2,i,i,i,i,i,i,i
